UPR XBP1 act = activators of adaptive arm of unfolded protein response (XBP1); CHO-XBP1 luciferase reporter, IRE1-XBP1 UPR activation, luminescence; percent of tunicamycin response, DMSO as zero; actives 0.33% (n = 330,000); AID 463104; activation, % at 20 µM;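 active = versus positive control, 20 µM dose yields 30% or more activation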
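incubation = overnight seeding at 37 °C, 6 h compound treatment at 37 °C | assay system = CHO-XBP1 cells stably carrying IRE1-XBP1-driven luciferase reporter | input = 1000 cells per well | detection = luciferase luminescence | dosing = single point, 20 µM final compound, 1% DMSO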
ABHD5-PLIN5 inh = ABHD5-PLIN5 protein interaction inhibition. Q00G26+Q8WTS1. Split G. princeps luciferase complementation, luminescence, 4 h. inhibition, % at 4 µM. actives 0.78% (n = 360,000);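 active = inhibition above the mean inhibition across every tested compound plus 3 SD, cut at about 22% in these data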
Target sequence (Q00G26 whole entry, looked up): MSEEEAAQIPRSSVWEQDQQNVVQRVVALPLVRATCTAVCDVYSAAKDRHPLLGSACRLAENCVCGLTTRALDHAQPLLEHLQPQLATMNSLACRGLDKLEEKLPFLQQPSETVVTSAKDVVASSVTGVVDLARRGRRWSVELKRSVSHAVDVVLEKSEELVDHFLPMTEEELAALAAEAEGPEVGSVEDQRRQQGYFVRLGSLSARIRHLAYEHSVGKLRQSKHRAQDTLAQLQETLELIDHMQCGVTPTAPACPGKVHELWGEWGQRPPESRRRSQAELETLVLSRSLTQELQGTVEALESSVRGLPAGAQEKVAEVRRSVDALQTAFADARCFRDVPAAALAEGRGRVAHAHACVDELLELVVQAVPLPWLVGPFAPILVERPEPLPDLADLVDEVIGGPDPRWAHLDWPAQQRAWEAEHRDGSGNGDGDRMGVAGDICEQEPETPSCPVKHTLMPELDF
Target sequence (Q8WTS1 whole entry, looked up): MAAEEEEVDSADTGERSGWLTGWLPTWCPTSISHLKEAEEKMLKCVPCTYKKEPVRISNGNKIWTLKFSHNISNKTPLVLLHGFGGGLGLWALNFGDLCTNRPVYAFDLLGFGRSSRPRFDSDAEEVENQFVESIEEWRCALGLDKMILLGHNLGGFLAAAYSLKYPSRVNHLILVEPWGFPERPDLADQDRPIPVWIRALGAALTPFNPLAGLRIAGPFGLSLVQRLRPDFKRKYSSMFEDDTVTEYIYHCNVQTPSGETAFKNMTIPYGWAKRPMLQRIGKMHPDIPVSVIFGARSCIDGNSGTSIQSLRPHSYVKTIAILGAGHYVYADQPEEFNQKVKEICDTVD
Mdm2 MdmX PPI = inhibitors of human Mdm2/MdmX interaction; inhibition, % at 8 µM; O15151+Q00987; SaOS-2 split-luciferase Mdm2/MdmX complementation, luminescence; actives 3% (n = 330,000);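 active = inhibition of at least 50% at 8 µM in the primary screen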
Granule exo inh = lytic granule exocytosis inhibition. TALL-104 LAMP-1 surface exposure, flow cytometry; cells stimulated with thapsigargin and PMA. inhibition, % at 10 µM. actives 0.66% (n = 360,000). AID 651702;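 active = inhibition above about 55%, limit read from the data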
UPR CHOP act = activators of apoptotic arm of unfolded protein response (CHOP) | CHO-CHOP luciferase reporter, UPR activation, luminescence; percent of tunicamycin response over DMSO baseline | activation, % at 10 µM | actives 0.34% (n = 330,000);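 active = at 10 µM dose, activation of 40% or more, normalized to positive control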
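System: CHO-CHOP luciferase reporter cell line; amount: 500 cells/well; buffer or medium: F12 medium containing 10% fetal bovine serum; incubation: 6 h compound exposure at 37 °C after overnight seeding; measured by: luciferase luminescence after 10 min with Steady-Glo reagent; evaluation: % reporter activation, DMSO baseline versus tunicamycin full activation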
Mdm2-MdmX conf = confirmation of human Mdm2/MdmX interaction inhibitors. shares compounds with Mdm2 MdmX PPI. Mdm2-MdmX binding, luminescent assay. inhibition, % at 8 µM. actives 55% (n = 10,000); in the data active = inhibition above about 40%
Full FLuc ctr = full-length luciferase inhibition in Mdm2/MdmX counter-screen. inhibition, % at 8 µM. AID 504607. SaOS-2 full-length luciferase counterscreen, luminescence. shares compounds with Mdm2 MdmX PPI. actives 77% (n = 6,200);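 active = mean inhibition at 8 µM reaching about 37%, which flags the compound as non-specific, limit read from the data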;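 note: p53-null SaOS-2 cells with luciferase driven by a doxycycline-inducible promoter; compound on cells about two nights before reading with doxycycline added after day one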
A number is an active result; . = inactive; / = not tested or not shown. Only some compounds are listed: those with a hit (about 4% of all), similar ones and a draw of the others.

SMILES	UPR XBP1 act	ABHD5-PLIN5 inh	Mdm2 MdmX PPI	Granule exo inh	UPR CHOP act	Mdm2-MdmX conf	others
O=C(CCc1nc(-c2ccccc2F)no1)Nc1ccc(Oc2ccccc2)cc1	.	.	61.4	.	.	.	Full FLuc ctr=52.1
COc1ccc(C(=O)Oc2c(CN3CCOCC3)cc(Cl)c3cccnc23)cc1OC	.	/	60	/	.	.
COc1ccc(-n2c(-c3ccc(Br)cc3)c[n+]3c2CCc2ccccc2-3)cc1	.	.	51	.	.	54	Full FLuc ctr=61
Nc1ccc(C(=O)OCCCc2nc3cc4ccccc4cc3[nH]2)cc1	.	.	65	.	.	.	Full FLuc ctr=94
COc1ccc(Oc2ccc(/C=C/C(=O)c3cccc(OC)c3)cc2[N+](=O)[O-])cc1	.	.	97	.	.	.	Full FLuc ctr=.
Cc1occc1C(=O)Nc1nnc(C(F)(F)F)s1	.	.	.	.	.	/
COc1ccc(S(=O)(=O)NCc2ccccn2)cc1NC(=O)c1ccc(Cl)cc1	.	.	.	.	.	/
COc1ccc(CC(N)c2csc(NC(=O)c3ccc(OC)cc3)n2)cc1 (stereo not given)	/	.	/	.	/	/
CCc1ccc(C(=O)C(C)OC(=O)Cc2n[nH]c(=O)c3ccccc23)cc1 (stereo not given)	.	.	59	.	.	74	Full FLuc ctr=58
Cc1cccc([C@@H]2[C@@H]3C(=O)N(Cc4ccccc4)C(=O)[C@@H]3[C@]3(Cc4ccccc4)C(=O)N(c4ccc(C(F)(F)F)cc4)C(=O)N23)c1	.	.	99	.	.	100	Full FLuc ctr=49
O=C(CN1C(=O)S/C(=C\c2cccc(Cl)c2)C1=O)NC1C=CS(=O)(=O)C1 (stereo not given)	.	.	56.9	.	.	.
Cc1nc2c(c(=O)n1CCC(C)C)c1nc3ccccc3nc1n2CC1CCCO1 (stereo not given)	.	.	.	.	.	/
Cc1cccc(NC2=Nc3ccccc3N3C2=Nc2c(c(C)nn2-c2ccccc2)C3c2ccc(O)c(O)c2)c1 (stereo not given)	.	.	78	.	.	.	Full FLuc ctr=50
COC(=O)c1cc(=O)nc2sccn12	.	.	.	.	.	/
COc1ccc([C@@H]2[C@@H]3C(=O)N(C(C)(C)C)C(=O)[C@@H]3[C@]3(Cc4ccc(Cl)cc4)C(=O)N(c4ccc(Br)cc4)C(=O)N23)cc1	.	.	74	.	.	91	Full FLuc ctr=.
Cc1nn(CC(=O)NCCCN2CCC(N3CCCCC3)CC2)c(=O)c2cc(-c3ccccc3)nn12	.	.	95	.	.	53	Full FLuc ctr=56
CCC(=O)Nc1nnc(Sc2ccc(N(C)C)cc2)s1	.	.	.	.	.	/
COc1ccc(C(=O)Nc2cccc(NC(=O)c3cccs3)c2)cc1	.	.	.	.	.	/
CCN1CCN(CC#CCOc2ccccc2OC)CC1	.	.	.	.	.	/
CCOC(=O)c1ccc(Nc2cc(C)nc(-c3ccccc3)n2)cc1	.	.	55.6	.	.	66.2	Full FLuc ctr=56.9
CC(=O)c1ccc(NC(=O)COC(=O)c2c3c(nc4ccccc24)/C(=C\c2cccs2)CCC3)cc1	.	.	66	.	.	.
c1ccc2c(c1)nc1n2CN(Cc2ccc3c(c2)OCO3)CN1	.	.	.	.	.	/
CC1(C)N=C(N)N=C(N)N1c1ccc(Oc2ccc(Cl)cc2)c(Cl)c1	.	.	67	.	.	50	Full FLuc ctr=88
Cc1ccc(-c2cc(C(=O)Nc3nccs3)c3ccccc3n2)o1	.	.	.	.	.	/
Cc1nnc(SCC(=O)Nc2ccc(Cl)cn2)n1Cc1ccccc1	.	.	.	.	.	/
SMILES	UPR XBP1 act	ABHD5-PLIN5 inh	Mdm2 MdmX PPI	Granule exo inh	UPR CHOP act	Mdm2-MdmX conf	others
Cc1cc[n+](CC[n+]2ccc(C)cc2)cc1	.	.	.	.	.	/
O=C(CCl)c1cc2c3c(c1)CC(=O)N3CCC2	.	.	77	.	.	56	Full FLuc ctr=.
C[C@H](c1ccccc1)N1C[C@@H](COCc2ccccc2)Oc2cc(N3CC[C@@H](O)C3)ccc2S1(=O)=O	/	.	/	.	/	/
C/C(CCN1CCCCc2nc(C)c(C)cc21)=N\O[C@@H](C)CN1CCCCc2nc(C)c(C)cc21	.	/	.	/	.	/
Cc1ccc(NC(=O)NCC2CCN(Cc3cccc(Cl)c3)CC2)c(Cl)c1	.	.	.	.	.	/
COC(=O)Nc1nc2ccc(C(=O)c3cccs3)cc2[nH]1	.	.	53	.	.	57	Full FLuc ctr=126
COc1ccc(NS(=O)(=O)c2cc(NC(=O)c3ccc(=O)[nH]c3)ccc2N2CCCC2)cc1	.	.	82	.	.	73	Full FLuc ctr=43
COC(=O)N1C(=O)[C@](c2ccccc2)(C2CCCC2)N1C(=O)OC	.	.	.	.	.	/
